# ASAP1 inh: inhibitors of human ASAP1 ArfGAP activity; Q9ULH1; ASAP1-stimulated ARF1 GTP hydrolysis, GDP FP detection; inhibition, % at 16.5 µM; 360,000 tested, 0.19% active; in the data active = inhibition above about 25%;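 note: 0% = vehicle with enzyme and substrate and 100% = no enzyme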
# Target sequence (Q9ULH1 325-724 limits assumed): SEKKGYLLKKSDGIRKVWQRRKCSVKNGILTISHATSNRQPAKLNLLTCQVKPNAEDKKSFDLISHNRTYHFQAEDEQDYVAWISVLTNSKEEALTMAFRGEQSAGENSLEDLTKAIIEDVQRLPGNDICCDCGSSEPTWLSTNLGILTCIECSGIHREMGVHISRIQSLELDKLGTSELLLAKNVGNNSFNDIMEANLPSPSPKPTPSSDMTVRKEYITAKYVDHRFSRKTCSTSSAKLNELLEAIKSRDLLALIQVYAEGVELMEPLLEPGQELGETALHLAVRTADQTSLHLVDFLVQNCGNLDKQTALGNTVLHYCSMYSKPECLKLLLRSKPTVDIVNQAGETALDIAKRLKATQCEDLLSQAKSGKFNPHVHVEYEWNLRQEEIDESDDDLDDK
# ARFGAP1 inh: inhibitors of rat ARFGAP1; Q62848; Arfgap1-stimulated ARF1 GTP hydrolysis, GDP FP detection; inhibition, % at 16.5 µM; 360,000 tested, 0.26% active; AID 651572;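 active = inhibition above a per-plate limit, mean inhibition of low control wells plus 3 SD, cut at about 25% in these data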;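 note: 0% = DMSO wells with enzyme and 100% = wells lacking Arfgap1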
#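 System: truncated rat Arfgap1 GAP domain / Benchmarks: high control wells lacking Arfgap1, low control full reaction with DMSO / Times: compound-enzyme preincubation 20 min, reaction 120 min, detection 60 min, 25 °C / Repeats: one replicate per compound / Also added: human ARF1(Δ1-17)-GTP substrate / Measured by: Tracer-displacement fluorescence polarization with EDTA stop, 620/688 nm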
# DDE Tn6 FP inh: disrupts Tn6 cyclic peptide binding to fibrin D-Dimer-E complex. P02675. Fibrin DD(E) TRITC-Tn6 fluorescence polarization displacement. inhibition, % at 8.3 µM. 370,000 tested, 0.21% active;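 active = inhibition above a per-campaign cutoff: mean of compounds within control limits plus 3 SD, cut at about 15% in these data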;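 note: 0% = median of all compound wells on the plate and 100% = blocking peptide control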
# DDE Tn7 FP inh: inhibitors of Tn7 peptide binding to human fibrin DD(E) | P02675 | FP displacement of FITC-Tn7 peptide from fibrin DD(E); 0% = median of compound wells per plate | inhibition, % at 8.3 µM | 370,000 tested, 0.13% active | AID 720508;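 active = inhibition above the mean of compounds falling within the control limits plus 3 SD of them, cut at about 14% in these data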;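 note: 0% = plate median of compound wells and 100% = 10 µM Aha-Tn7 peptide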
#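 system = human fibrin DD(E) protein | quantity = DD(E) 2 µM final | medium = Tris/NaCl/CaCl2 buffer, pH 7.8 | also added = labelled Tn7 tracer, 0.1 µM | compound dosing = single point at 8.3 µM | timing = compound with protein 10 min, then 3 h after probe, room temperature | signal = FP measurement | benchmarks = Aha-Tn7 high control | repeats = one replicate per compound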
# ARFGAP1 inh conf: confirmation of rat ARFGAP1 inhibitors | shares compounds with ARFGAP1 inh | ARFGAP1-stimulated ARF1 GTP hydrolysis, GDP tracer FP | inhibition, % at 16.5 µM | 890 tested, 30% active | AID 651608;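 active = average inhibition over triplicates above the hit cutoff set in the earlier primary screen, cut at about 25% in these data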;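 note: 0% = Arfgap1 plus ARF1-GTP with DMSO and 100% = wells lacking Arfgap1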
# An asterisk follows results filed as active; . = not tested or not shown; + = active, no number. Rows were chosen to be rich in hits. Some 0.74% of all compounds tested hit in one or more screens of this group.
SMILES,ASAP1 inh,ARFGAP1 inh,DDE Tn6 FP inh,DDE Tn7 FP inh,ARFGAP1 inh conf
O=C(NCC1CCN(c2ccc(S(=O)(=O)N3CCOCC3)cc2)CC1)c1ccc(Cl)cc1,-8,26*,-1,0,2
O=C(CC1C(=O)NCCN1C(=O)Nc1ccc(F)cc1F)Nc1cc(Cl)ccc1Cl (stereo unspecified),1,10,15,5,.
O=c1cc(-c2ccc(O)cc2)oc2c(-c3c(O)cc(O)c4c(=O)cc(-c5ccc(O)cc5)oc34)c(O)cc(O)c12,21,7,-9,9,.
O[C@@H]1[C@@H](O)[C@H](n2c3ccc(Cl)cc3c3ccc4c5cc(Cl)ccc5[nH]c4c32)OC[C@H]1O,.,.,-14,2,.
COc1ccc(NC(=O)Nc2nnc(-c3ccco3)s2)cc1,6,35*,-1,-3,-4
CCN(CC)C(=O)CC[C@H]1CC[C@]2(CCCN(Cc3cccnc3)C2)O1,.,.,3,5,.
O=C(Nc1cccc(-c2csc(Nc3cccc(C(F)(F)F)c3)n2)c1)c1ccccc1,8,25*,-12,2,18
COC(=O)[C@]12C[C@H](CC(=O)NCc3cccc4ccccc34)C(=O)N(Cc3ccco3)C1=C[C@H](C1CCCC1)O[C@@H]2C,.,.,-4,9,.
O=C(Nc1nnc(-c2cccnc2)s1)c1cnc2ccccc2c1,.,.,-16,8,.
COc1ccc(CN2C[C@]3(C=C4CCCCC4n4c(=O)n(-c5ccccc5)c(=O)n43)N=C2NC(=O)c2ccccc2)c(OC)c1 (stereo partly specified),.,.,-3,-3,.
CCCc1cc(=O)oc2cc(OCC(=O)NCCc3c[nH]c4ccccc34)ccc12,-4,26*,2,1,8
CCOP(=O)(c1ccccc1)C(O)c1ccc(F)cc1 (stereo unspecified),-1,-6,9,2,.
Cc1ccc(S(=O)(=O)NCC(C)n2nc(C)cc2C)cc1 (stereo unspecified),-2,5,0,4,.
O=C(COc1ccc(Cl)cc1)Nc1ccc2c(c1)CCC2,-7,30*,0,-4,8
CC(OC(=O)c1cc2c(s1)CCCCC2)C(=O)NC(N)=O (stereo unspecified),-12,28*,-1,4,-4
COc1cccc(-c2cnc3c(NC(C)=O)cc(-c4cccc(C(=O)NCCN(C)C)c4)cn23)c1,10,44*,0,-10,18
CCc1ccc(C(=O)N2CCN(c3ccc(NC(=O)c4ccco4)cc3)CC2)cc1,5,0,2,-3,.
C=CC[C@H](CC(=O)N[C@H](CO)Cc1ccccc1)C(=O)N[C@@H](COC(=O)[C@@H](CC=C)Cc1ccc(F)cc1)Cc1c[nH]c2ccccc12,15,6,-9,1,.
CS(=O)(=O)N[C@@H]1C[C@@H]2O[C@H](CO)CC[C@@H]2O[C@@H]1CCc1ccc(-c2ccccc2F)cc1,.,.,-3,-4,.
CC1(C)CC(NC(=O)c2ccc3c(c2)OCO3)CC(C)(C)N1,4,26*,-6,2,1
Cc1nc2ccccc2cc1C(=O)N/N=C/c1cccc([N+](=O)[O-])c1,4,25*,3,6,8
O=C(NCCc1nc2ccccc2[nH]1)c1ccc([N+](=O)[O-])cc1,-4,0,5,5,.
Cc1[nH]c2ccccc2c1CC(=O)Nc1ccc(Nc2ccccc2)cc1,9,29*,5,5,25*
CCCCOc1ccc(C(=O)NC2CCCCN(CC)C2=O)cc1 (stereo unspecified),.,.,4,3,.
C=CCc1ccc(O)c(-c2ccc(O)c(CC=C)c2)c1,14,36*,-2,-2,11
SMILES,ASAP1 inh,ARFGAP1 inh,DDE Tn6 FP inh,DDE Tn7 FP inh,ARFGAP1 inh conf
COc1cc(/C=C2\SC(N)=NC2=O)ccc1OCC(=O)Nc1ccc(C)cc1,20,45*,-12,1,72*
Cn1ccc2c(-c3cncc4ccccc34)cc3c(c21)C1CCC3C1 (stereo unspecified),1,32*,-4,6,-3
COc1cc(/C=N/Nc2ncnc3sc4c(c23)CCC4)ccc1O,19,26*,3,-4,11
Cc1csc(SCC(=O)NCc2ccc3c(c2)OCO3)n1,3,0,6,2,.
CN(CC(=O)NCC1CCCO1)S(=O)(=O)c1ccc2ccccc2c1 (stereo unspecified),3,32*,6,10,1
O=C(O)COc1ccccc1/C=N/NC(=O)Cc1ccccc1,-5,-3,-3,-4,.
CN(c1cccnc1)c1ccc(NC(=O)Cc2c[nH]c3ccccc23)cc1-c1ccc(F)c(F)c1,3,25*,-2,-11,6
COc1ccc(/C=N/NC(=O)c2cc3cc(OC)c(OC)cc3[nH]2)cc1,3,39*,-3,-3,51*
O=C(NCCc1nc2ccccc2[nH]1)c1cccc(Br)c1,-3,25*,5,5,-2

# Assay outcomes from PubChem.
